The source of these data is ChEMBL document CHEMBL4033786, “Discovery of Novel 1-Cyclopentenyl-3-phenylureas as Selective, Brain Penetrant, and Orally Bioavailable CXCR2 Antagonists” (J Med Chem, 2018).

Data set [1] is described as follows: Solubility of compound in fasted state simulated intestinal fluid measured after 4 hrs. It is filed as physicochemical. Summed up: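 Solubility in FaSSIF, read after 4 h incubation.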
The nature of data set [2]: Passive permeability in MDCK2-MDR1 cells transduced with BacMam2-BCRP at 3 uM after 90 mins by Transwell assay. The conditions noted are these: dog; read-out: permeability. Type of data set: ADME, cell-based, Canis lupus familiaris, MDCK-MDR1. Summed up: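 MDCKII-MDR1 cells transduced with BacMam2-BCRP and grown in Transwells. Compound at 3 μM, in duplicate, was incubated 90 min A→B (and B→A) with and without GF120918 (5 μM, dual P-gp/BCRP inhibitor). Passive permeability (Pexact, nm/s) was calculated by an equation from earlier work. The permeability ratio is A→B permeability with GF120918 over A→B permeability without it.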

The nature of data set [3]: Volume of distribution at steady state in Wistar rat at 1.01 mg/kg, iv measured up to 4 hrs post dose. Type of data set: ADME, organism-based. The following applies: in vivo, read-out: Vdss.
Data set [4] in a line: Fraction unbound in Han-Wistar SOA rat model brain at 2 mg/kg administered via oral gavage by UPLC/MS/MS analysis. It is filed as ADME, organism-based.
A short description of data set [5]: Clearance in Wistar rat blood at 1.01 mg/kg, iv measured up to 4 hrs post dose. Type of data set: ADME, organism-based.
The nature of data set [6]: Elimination half life in Wistar rat at 1.01 mg/kg, iv measured up to 4 hrs post dose. Type of data set: ADME, organism-based. The conditions noted are these: in vivo, read-out: beta t1/2 (converted).
The next data set concerns Brain. In words: Dose normalized AUC (0 to 7 hrs) in Han-Wistar SOA rat model brain at 2 mg/kg administered via oral gavage by UPLC/MS/MS analysis. Type of data set: ADME, organism-based. The following applies: in vivo. Put shortly: (§1)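 Male Han-Wistar rats were given 2 mg/kg by oral gavage as a suspension in DMSO:1% methylcellulose (1:99). Blood (cardiac puncture, EDTA-K2, under isoflurane) and brains were collected at 0.25–7 h. Brain was homogenised in 3-fold PBS, samples were protein-precipitated and quantified by UPLC/MS/MS.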

Data set [7] in a line: Oral bioavailability in Wistar rat at 2.38 mg/kg measured up to 4 hrs after dose. The conditions noted are these: in vivo. Type of data set: ADME, organism-based.
The nature of data set [8]: Fraction unbound in Han-Wistar SOA rat model blood at 2 mg/kg administered via oral gavage by UPLC/MS/MS analysis. It is filed as ADME, organism-based.
The subject of another data set is Blood. In words: Dose normalized AUC (0 to 7 hrs) in Han-Wistar SOA rat model blood at 2 mg/kg administered via oral gavage by UPLC/MS/MS analysis. The following applies: in vivo. It is filed as ADME, organism-based. Summed up: as §1
Data set [9] deals with T1, C-X-C chemokine receptor type 2 (Homo sapiens, UniProt P25025).
T1 sequence (P25025 whole entry): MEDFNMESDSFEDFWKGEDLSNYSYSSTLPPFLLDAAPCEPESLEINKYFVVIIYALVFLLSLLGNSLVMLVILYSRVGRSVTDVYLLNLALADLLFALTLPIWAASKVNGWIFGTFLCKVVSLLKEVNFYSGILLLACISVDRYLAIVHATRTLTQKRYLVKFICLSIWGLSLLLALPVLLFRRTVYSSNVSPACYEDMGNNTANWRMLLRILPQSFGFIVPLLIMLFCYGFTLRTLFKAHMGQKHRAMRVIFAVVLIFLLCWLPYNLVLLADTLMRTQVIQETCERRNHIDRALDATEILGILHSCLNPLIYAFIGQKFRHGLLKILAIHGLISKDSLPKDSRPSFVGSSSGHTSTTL
In words: Antagonist activity at TEV protease cleavage site linked GAL4-VP16-fused recombinant human CXCR2 expressed in cells assessed as inhibition of […] human CXCL1-stimulated beta-arrestin recruitment by CCF4-AM-fluorescence based FRET assay. Type of data set: cell-based. The following applies: read-out: pIC50 (converted). Summed up: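 Stable cell line expressing recombinant human CXCR2 linked to a TEV site and Gal4-VP16. Cells were starved 24 h at 37 °C, 5% CO2, then resuspended at ~200,000 cells/mL. They were given compound in DMSO (concentration-response), stimulated with 80 nM hCXCL1 and incubated overnight at 37 °C. CCF4-AM substrate was then added for 2 h at RT in the dark.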
(Arrestin recruitment assays detect the binding of arrestin to an activated receptor.)

Data set [10] is described as follows: Cmax in Wistar rat at 2.38 mg/kg, po measured up to 4 hrs post dose. The conditions noted are these: in vivo. It is filed as ADME, organism-based. On the set-up: dose 2.38 mg/kg, route oral.
Data set [11] is described as follows: Efflux ratio of passive permeability in MDCK2-MDR1 cells transduced with BacMam2-BCRP at 3 uM after 90 mins by Transwell assay. Type of data set: ADME, cell-based, Canis lupus familiaris, MDCK-MDR1. The conditions noted are these: dog. Put shortly: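 MDCKII-MDR1 cells transduced with BacMam2-BCRP in Transwells. Compound at 3 μM was measured in duplicate, A→B and B→A, after 90 min, with and without 5 μM GF120918. ER = B→A/A→B permeability without inhibitor. System qualified with amprenavir and dantrolene ERs.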

Data set [12] can be described thus: Unbound brain-to-blood concentration ratio in Han-Wistar SOA rat model at 2 mg/kg administered via oral gavage by UPLC/MS/MS analysis. The conditions noted are these: read-out: K(p,uu,brain). Type of data set: ADME, organism-based. Summed up: (§2)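 Male Han-Wistar rats given a single 2 mg/kg oral gavage as a suspension in DMSO:1% methylcellulose (1:99). Blood was taken by cardiac puncture under isoflurane at 0.25–7 h, diluted 1:3 with water, and brains were homogenized in 3-fold PBS. Samples were extracted by acetonitrile protein precipitation and quantified by UPLC/MS/MS. Kp = brain DNAUC0-7h/blood DNAUC0-7h; Kp,uu = Kp×Fu,br/Fu,bl.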

Data set [13] deals with T1, C-X-C chemokine receptor type 2. In words: Antagonist activity at CXCR2 in human whole blood assessed as inhibition of GROalpha-stimulated CD11b upregulation preincubated for 15 mins followed by GROalpha stimulation measured after 15 mins by FITC-staining based FACS analysis. A general note: In flow cytometry, cells or beads pass a laser one at a time.
The nature of data set [14]: Tmax in Wistar rat at 2.38 mg/kg, po measured up to 4 hrs post dose. Type of data set: ADME, organism-based. The conditions noted are these: in vivo.
Data set [15] in a line: Ratio of brain dose normalized AUC (0 to 7 hrs) to […] dose normalized AUC (0 to 7 hrs), Kp of the compound in Han-Wistar SOA rat model at 2 mg/kg administered via oral gavage by UPLC/MS/MS analysis. Type of data set: ADME, organism-based. Put shortly: as §2
The subject of data set [16] is Rattus norvegicus. In words: Dose normalized AUC (0 to infinity) in Wistar rat at 1.01 mg/kg, iv measured up to 4 hrs post dose. The conditions noted are these: in vivo. It is filed as ADME, organism-based.
In data set [17] the test system is Rattus norvegicus. In words: Dose normalized AUC (0 to infinity) in Wistar rat at 2.38 mg/kg, po measured up to 4 hrs post dose. Type of data set: ADME, organism-based. The conditions noted are these: in vivo.

Molecules are shown by their SMILES. Values after ≈ are worked out from the molar mass of the structure shown.

What is called solubility is how much of the substance goes into solution per volume. A low value points to a poorly soluble substance. Usually fraction unbound stands for free concentration divided by total concentration. Higher therefore signals much free substance. Broadly, the clearance is the volume of plasma or blood freed of the substance per unit of time. As a reminder, the bioavailability is dose-corrected exposure relative to a reference, in per cent. A low value points to little systemic uptake. By Cmax is commonly meant the maximum level reached in the sampled fluid or tissue. As usually defined, the efflux ratio is the permeability from basolateral to apical divided by that in the opposite direction, in the common usage. As usually defined, the Tmax is the time from dosing to the highest level. Broadly, the Kp is tissue or fluid exposure divided by exposure in the circulation. `CC1=CCC[C@H]1NC(=O)Nc1ccc(Cl)c(S(=O)(=O)C(C)(C)CF)c1O` came in with a solubility at 4 h in [1] of 3 µg/mL (≈ 7.41 µM). For the same compound, the Papp at 1.5 h, 3 µM in data set [2] was determined as 65.4 ×10⁻⁶ cm/s. Moreover, the Vd in [3] was 2.2 L/kg. Moreover, the fraction unbound in [4] was found to be 0.034; in data set [8], 0.011. In [5], this compound returned a clearance of 15.7 mL/min/kg. The half-life in [6] is 2.5 h. Besides, the AUC/dose in the data set on Brain stood at 97 ng·h/g/mg/kg; in the data set with Blood, 614 ng·h/mL/mg/kg; in the data set on Rattus norvegicus [16] it was 1071 ng·h/mL/mg/kg; in the data set with Rattus norvegicus [17] it was 961 ng·h/mL/mg/kg. This compound had a bioavailability in data set [7] of 88%. The figures for the IC50 in [9] and in data set [13] were 0.631 nM and 100 nM, respectively. Further, in data set [10], the Cmax turned out to be 292 ng/mL. In data set [11], the efflux ratio at 1.5 h, 3 µM stood at 0.87. Further, the Kp uu in data set [12] turned out to be 0.48. Further, the time of peak concentration (Tmax) in data set [14] came out at 2.5 h. Besides, the Kp in data set [15] amounted to 0.16.
